How the values were obtained:
[1] = molecular target: T1, Angiotensin-converting enzyme (Oryctolagus cuniculus, UniProt P12822); assay: Evaluation of in vitro inhibitory activity against Angiotensin I converting enzyme
T1 sequence (P12822 whole entry): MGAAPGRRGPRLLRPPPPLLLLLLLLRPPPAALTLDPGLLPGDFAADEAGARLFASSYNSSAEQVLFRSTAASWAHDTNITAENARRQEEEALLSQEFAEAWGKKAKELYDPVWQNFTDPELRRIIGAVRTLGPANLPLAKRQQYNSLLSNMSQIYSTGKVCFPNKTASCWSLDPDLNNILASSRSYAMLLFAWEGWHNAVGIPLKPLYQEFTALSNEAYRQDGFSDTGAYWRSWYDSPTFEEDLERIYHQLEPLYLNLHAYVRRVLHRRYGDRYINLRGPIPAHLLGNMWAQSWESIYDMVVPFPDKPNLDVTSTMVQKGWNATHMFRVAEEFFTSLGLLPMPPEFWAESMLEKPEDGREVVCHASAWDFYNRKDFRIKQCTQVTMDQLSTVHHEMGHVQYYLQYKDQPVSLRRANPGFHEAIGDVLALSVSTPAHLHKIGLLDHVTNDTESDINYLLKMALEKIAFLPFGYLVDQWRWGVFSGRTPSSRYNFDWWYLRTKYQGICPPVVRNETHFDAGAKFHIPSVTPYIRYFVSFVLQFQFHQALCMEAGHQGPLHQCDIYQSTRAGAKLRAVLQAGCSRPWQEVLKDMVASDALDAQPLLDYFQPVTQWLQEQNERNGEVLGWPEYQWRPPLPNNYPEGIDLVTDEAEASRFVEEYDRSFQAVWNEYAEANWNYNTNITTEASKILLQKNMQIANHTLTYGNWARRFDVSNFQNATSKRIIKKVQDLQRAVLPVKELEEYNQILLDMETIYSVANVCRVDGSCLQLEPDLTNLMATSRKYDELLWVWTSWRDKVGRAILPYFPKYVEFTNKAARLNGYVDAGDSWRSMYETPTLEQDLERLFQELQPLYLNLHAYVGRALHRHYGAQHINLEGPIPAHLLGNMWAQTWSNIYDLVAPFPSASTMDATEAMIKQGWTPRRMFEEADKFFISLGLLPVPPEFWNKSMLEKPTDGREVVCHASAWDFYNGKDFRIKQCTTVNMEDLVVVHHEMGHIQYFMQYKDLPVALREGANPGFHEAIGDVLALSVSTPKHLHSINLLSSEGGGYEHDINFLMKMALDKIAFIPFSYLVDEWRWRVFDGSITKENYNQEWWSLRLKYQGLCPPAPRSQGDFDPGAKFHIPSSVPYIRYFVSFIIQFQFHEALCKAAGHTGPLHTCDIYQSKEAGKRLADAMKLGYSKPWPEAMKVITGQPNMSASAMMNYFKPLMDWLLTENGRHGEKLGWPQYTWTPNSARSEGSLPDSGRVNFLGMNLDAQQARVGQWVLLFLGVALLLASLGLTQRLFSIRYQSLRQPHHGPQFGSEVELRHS
Method in brief: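 Rabbit lung ACE in 300 mM NaCl, 100 mM KH2PO4 (pH 8.3). Enzyme and drug mixed, then hippurylhistidylleucine (2 mg/mL stock) added and incubated 75 min at room temperature. Stopped with 1 N NaOH, o-phthalaldehyde added for 10 min at 25 °C, acidified with HCl, OD read at 360 nm.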

[2] = molecular target: T2, Angiotensin-converting enzyme (Rattus norvegicus) (UniProt P47820); assay: Evaluation of plasma inhibition of Angiotensin I converting enzyme activity in conscious rat 6 hours after intravenous administration at a dose of 10 mg/kg; format: functional, organism-based; design: dose 10 mg/kg
T2 sequence (whole entry): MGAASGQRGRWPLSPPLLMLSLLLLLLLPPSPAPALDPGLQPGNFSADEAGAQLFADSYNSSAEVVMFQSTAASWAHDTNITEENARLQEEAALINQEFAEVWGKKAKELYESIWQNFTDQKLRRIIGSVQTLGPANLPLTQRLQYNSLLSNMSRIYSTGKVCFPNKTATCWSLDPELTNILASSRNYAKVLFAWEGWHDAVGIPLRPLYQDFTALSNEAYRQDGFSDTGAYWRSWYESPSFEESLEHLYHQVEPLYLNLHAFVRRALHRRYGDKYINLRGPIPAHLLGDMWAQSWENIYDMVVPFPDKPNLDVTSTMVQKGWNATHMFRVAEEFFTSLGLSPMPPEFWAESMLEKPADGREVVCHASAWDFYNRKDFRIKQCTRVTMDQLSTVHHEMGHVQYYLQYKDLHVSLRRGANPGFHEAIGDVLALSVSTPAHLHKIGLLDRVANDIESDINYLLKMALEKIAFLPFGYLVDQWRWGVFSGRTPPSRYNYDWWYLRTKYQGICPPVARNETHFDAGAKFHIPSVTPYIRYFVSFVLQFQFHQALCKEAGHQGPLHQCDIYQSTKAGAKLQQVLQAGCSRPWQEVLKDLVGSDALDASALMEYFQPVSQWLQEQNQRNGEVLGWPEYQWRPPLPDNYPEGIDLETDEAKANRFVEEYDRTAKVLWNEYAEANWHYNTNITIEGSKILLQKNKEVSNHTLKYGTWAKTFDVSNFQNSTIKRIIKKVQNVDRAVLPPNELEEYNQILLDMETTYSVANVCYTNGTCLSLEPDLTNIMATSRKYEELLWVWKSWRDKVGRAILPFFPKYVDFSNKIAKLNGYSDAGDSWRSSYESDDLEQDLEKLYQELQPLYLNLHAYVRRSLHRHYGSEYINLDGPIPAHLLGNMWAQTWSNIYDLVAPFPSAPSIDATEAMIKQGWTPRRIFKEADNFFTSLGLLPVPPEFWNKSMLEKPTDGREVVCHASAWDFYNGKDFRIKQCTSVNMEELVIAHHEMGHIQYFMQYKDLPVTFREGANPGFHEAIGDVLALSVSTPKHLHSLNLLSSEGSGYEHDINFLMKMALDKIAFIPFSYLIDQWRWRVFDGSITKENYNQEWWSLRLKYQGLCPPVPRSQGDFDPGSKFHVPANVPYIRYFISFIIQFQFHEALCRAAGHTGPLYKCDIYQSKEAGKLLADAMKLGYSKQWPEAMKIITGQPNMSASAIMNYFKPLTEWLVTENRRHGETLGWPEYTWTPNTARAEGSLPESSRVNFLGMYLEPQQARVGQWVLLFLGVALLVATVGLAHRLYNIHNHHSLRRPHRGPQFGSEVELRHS
Method in brief: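 Male conscious normotensive Sprague-Dawley rats (275-390 g) fitted the day before with femoral arterial and venous catheters under methohexital anesthesia. Three angiotensin-I challenges (300 ng/kg iv) given as baseline. Compound given iv, ia or po (12.3 mg/kg po dose in 3% cornstarch at 1 mg/mL), then AI challenges repeated at set times. Pressor response compared with the mean baseline response and expressed as % inhibition.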

[3] = molecular target: T2, Angiotensin-converting enzyme (Rattus norvegicus); assay: Evaluation of plasma inhibition of Angiotensin I converting enzyme activity in conscious rat 2 hour after oral administration at a dose of 10 mg/kg; format: functional, organism-based; design: dose 10 mg/kg
[4] = molecular target: T2, Angiotensin-converting enzyme (Rattus norvegicus); assay: Evaluation of plasma inhibition of Angiotensin I converting enzyme activity in conscious rat 4 hour after oral administration at a dose of 10 mg/kg; format: functional, organism-based; design: dose 10 mg/kg
[5] = molecular target: T2, Angiotensin-converting enzyme (Rattus norvegicus); assay: Evaluation of plasma inhibition of Angiotensin I converting enzyme activity in conscious rat 1 hour after oral administration at a dose of 10 mg/kg; format: functional, organism-based; design: dose 10 mg/kg

| IC50 [1] [nM] | inhibition [2] [%] | inhibition [3] [%] | inhibition [4] [%] | inhibition [5] [%] | Structure (SMILES) |
| --- | --- | --- | --- | --- | --- |
| 11 |  |  |  |  | CC(C)[C@H](S)C(=O)NC1(C(=O)N[C@@H](Cc2ccc(O)cc2)C(=O)O)CCOCC1 |
| 22 | 17 |  |  |  | O=C(O)[C@H](Cc1ccc(O)cc1)NC(=O)C1(NC(=O)[C@@H](S)Cc2ccccc2)CCCC1 |
| 15 | 67 |  |  |  | CC(C)[C@H](S)C(=O)NC(C)(C)C(=O)N[C@@H](Cc1ccc(O)cc1)C(=O)O |
| 24 | 28 |  |  |  | CC(C)[C@H](S)C(=O)NC1(C(=O)N[C@@H](Cc2ccc(F)cc2)C(=O)O)CCCC1 |
| 26 | 9 |  |  |  | CC(C)[C@H](S)C(=O)NC1(C(=O)N[C@@H](Cc2ccc(O)cc2)C(=O)O)Cc2ccccc2C1 |
| 10 | 82 | 50 | 29 | 45 | CC(C)[C@H](S)C(=O)NC1(C(=O)N[C@@H](Cc2c[nH]c3ccccc23)C(=O)O)CCCC1 |
| 30 | 75 |  |  |  | CC(C)[C@H](S)C(=O)NC1(C(=O)N[C@@H](CCc2ccccc2)C(=O)O)CCCC1 |
| 58 |  |  |  |  | O=C(CS)NC1(C(=O)N[C@@H](Cc2ccc(O)cc2)C(=O)O)CCCC1 |
| 7 | 68 | 59 | 36 | 48 | CC(C)[C@H](S)C(=O)NC1(C(=O)N[C@@H](Cc2ccc(O)cc2)C(=O)O)CCCC1 |
| 15 | 17 |  |  |  | CC(C)[C@H](S)C(=O)NC1(C(=O)N[C@@H](Cc2ccc(O)cc2)C(=O)O)CC1 |
| 35 | 17 |  |  |  | CC(C)[C@H](S)C(=O)NC1(C(=O)N[C@@H](Cc2ccccn2)C(=O)O)CCCC1 |
| 11 | 71 |  |  |  | CC(C)[C@H](S)C(=O)NC1(C(=O)N[C@@H](Cc2ccsc2)C(=O)O)CCCC1 |
| 18 | 29 |  |  |  | CC(C)[C@H](S)C(=O)NC1(C(=O)N[C@@H](Cc2cccs2)C(=O)O)CCCC1 |

From ChEMBL document CHEMBL1128218, “New alpha-thiol dipeptide dual inhibitors of angiotensin-I converting enzyme and neutral endopeptidase EC 3.4.24.11” (J Med Chem, 1995)
